Activity calls are given as the source filed them. The rule behind the calls is not given here.

For test [1], the target named is T1, L-lactate dehydrogenase A chain (Homo sapiens, UniProt P00338). Description: Inhibition of LDHA (unknown origin) in presence of NADH and sodium pyruvate measured after 10 mins by enzymatic assay. A digest of the protocol:
(§1)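 LDHA at 5 nM final in buffer of 150 mM Tris-HCl pH 7.4 with EDTA and 0.01% Tween-20, compounds in 1% DMSO. Reaction started with substrate solution, final NADH 0.06 mM and sodium pyruvate 0.2 mM. After 10 min at room temperature, plates read at 340 nm. Screening done at a single concentration of 10.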

Test [2] can be described thus: Inhibition of pig PDK assessed as catalytic activity measured after 30 mins by microplate reader based assay. Also on record: species or system Sus scrofa. A digest of the protocol: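 Pig PDC preincubated 30 min at 37 °C in Mops pH 7.20 buffer with EDTA, KCl, MgCl2, acetyl-CoA, NADH, DTT and NaF. Kinase reaction started by adding ATP-containing buffer with or without compound; ATP-free wells serve as no-PDK controls. Reaction run 3 min at 37 °C, then stopped with ADP and pyruvate. Remaining PDC activity measured at 340 nm in Tris pH 7.8 with TPP, NAD+, pyruvate and CoA. IC50 is the mean of three independent experiments.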

Test [3] has as its target T1, L-lactate dehydrogenase A chain. Description: Inhibition of LDHA (unknown origin) in presence of NADH and sodium pyruvate at 10 uM by enzymatic assay relative to parent compound. A digest of the protocol: as §1
The species entered for a further test is Sus scrofa. Description: Inhibition of pig PDK assessed as catalytic activity at 10 uM by PDC assay.
Test [4] deals with A549. Description: Antiproliferative activity against human A549 assessed as cell growth inhibition at 20 uM measured after 72 hrs by MTT assay. The format is functional. The essentials: (§2)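 A549 cells grown in DMEM with 10% FBS and 1% penicillin/streptomycin, 5% CO2, humidified; exponential-phase cells used. Cells seeded at 2000/well, exposed to compound for 72 h, then MTT added and incubated 4 h before readout. Single-concentration screening at […]; EC50 values calculated from two independent experiments.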
(Tetrazolium assays rely on reduction of a dye to a coloured formazan, in cell work by metabolically active cells.)

The test system of test [5] is A549. Description: Anticancer activity against human A549 assessed as cell growth inhibition measured after 72 hrs by MTT assay. Format: functional, cell-based. The conditions noted are these: A549, 72 h. The essentials:
as §2

Test [6] concerns A549. Description: Metabolic modulatory effect in human A549 cells assessed as decrease in lactate formation measured after 4 hrs by Flex analyzer. Format: functional, cell-based. The conditions noted are these: dose 10-40 µM. A digest of the protocol:
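A549 cells, 2 × 10^5 per well, plated overnight, then treated at […] for 4 h at 37 °C. Medium collected and centrifuged 10 min at 10000 rpm to remove debris. Lactate in the medium measured on a Nova Bioprofile Flex analyzer.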

The subject of test [7] is A549. Description: Metabolic modulatory effect in human A549 cells assessed as increase in oxygen consumption rate at 10 to 40 uM measured after 4 hrs by seahorse XF24 extracellular flux analyzer assay. The conditions noted are these: dose 10-40 µM. Format: functional, cell-based.

One may read the IC50 as the concentration that inhibits the measured activity by half. Take `Cc1ccccc1N1CCN(C(=O)COc2c(C)occc2=O)CC1`: the IC50 in test [1] and in test [2] was greater than 10 µM throughout.
One may read the inhibition as how much of the control response was suppressed. For `CC(C)c1nc(N2CCN(C(=O)C(=O)NCCO)CC2)c(C#N)c2c1CCC2`, in test [3], the inhibition result was “Active”. Besides, in the test filed under Sus scrofa, the inhibition amounted to 50%. In addition, the inhibition entry in the test with A549 [4] is “inactive”.
In the case of `O=C(CN1C(=O)c2ccccc2N2C(=O)c3ccccc3C12)NCCNc1ncccn1` (stereo unspecified), the inhibition result in test [3] is “Active”. Moreover, in the test listed under Sus scrofa, the inhibition was 50%. The inhibition at 20 µM in the test on A549 [4] was 50%.
In the case of `Cc1occc(=O)c1OCC(=O)N1CCN(c2ccccc2F)CC1`, the half-inhibitory concentration (IC50) in test [1] and in test [2] was greater than 10 µM throughout.
For orientation: EC50 means the concentration that produces a half-maximal response. `Cc1occc(=O)c1OCCN1CCN(C(=O)c2ccccc2F)CC1`: the half-maximal inhibitory concentration (IC50) worked out at 3.4 µM in test [1] and 5.9 µM in test [2]. The EC50 with A549 [5] was greater than 20 µM.
Regarding `CCOC(=O)C(=O)N1CCN(c2nc(-c3ccccc3)c3c(c2C#N)CC(C)(C)OC3)CC1`, the inhibition result in test [3] was “Active”. In addition, the inhibition in the test filed under Sus scrofa amounted to 50%. The inhibition entry in the test with A549 [4] is “inactive”.
As for `Cc1occc(=O)c1OCCN1CCN(C(=O)c2ccccc2[N+](=O)[O-])CC1`, the values for the IC50 in test [1] and in test [2] were greater than 10 µM and 3 µM, respectively.
In the case of `Cc1occc(=O)c1OCCN1CCN(C(=O)c2ccc(Cl)cc2)CC1`, the concentration for half-maximal inhibition (IC50) in test [1] was 2.7 µM; in test [2], 3.9 µM. The EC50 in the test with A549 [5] was greater than 20 µM.
Consider `COc1cccc(C(=O)N2CCN(CCOc3c(C)occc3=O)CC2)c1`, for which the IC50 in test [1] and in test [2] was greater than 10 µM in each case.
For `Cc1occc(=O)c1OCC(=O)N1CCN(c2ncccn2)CC1`, the half-maximal inhibitory concentration (IC50) in test [1] and in test [2] was greater than 10 µM each time.
Take `Cc1occc(=O)c1OCC(=O)N1CCN(c2cccc(F)c2)CC1`: the IC50 in test [1] was greater than 10 µM; in test [2], 1 µM.
Regarding `Cc1occc(=O)c1OCC(=O)N1CCN(c2ccc(F)cc2)CC1`, the IC50 was found to be 3.7 µM in test [1] and 1.4 µM in test [2].
For `Cc1occc(=O)c1OCCN1CCN(C(=O)c2ccccc2)CC1`, in that order: 2.8 µM and greater than 10 µM.
Taken in the same sequence, the figures for `Cc1occc(=O)c1OCC(=O)N1CCN(c2ccc([N+](=O)[O-])cc2)CC1` were 6.9 µM and 0.8 µM.
In the case of `COc1cccc(N2CCN(C(=O)COc3coc(C)cc3=O)CC2)c1`, in test [3], the inhibition result was “Active”. The inhibition in the test filed under Sus scrofa came out at 50%. Also, in the test on A549 [4], the inhibition entry is “inactive”.
With `COc1ccc(N2CCN(C(=O)COc3c(C)occc3=O)CC2)cc1`, the IC50 in test [1] is 0.56 µM; in test [2], greater than 10 µM.
Consider `Cc1occc(=O)c1OCCN1CCN(C(=O)c2ccc(C(F)(F)F)cc2)CC1`, for which the values for the IC50 in test [1] and in test [2] were 4.7 µM and 5.1 µM, respectively. Further, the EC50 with A549 [5] is greater than 20 µM.
As to `Cc1cc(C)cc(N2CCN(C(=O)COc3c(C)occc3=O)CC2)c1`, the half-maximal inhibitory concentration (IC50) in test [1] was greater than 10 µM; in test [2], 8.1 µM.
Turning to `Cc1nc(N2CCN(C(=O)C(=O)NCCO)CC2)c(C#N)c2c1CCCC2`, the inhibition result in test [3] is “Active”. Besides, in the test listed under Sus scrofa, the inhibition amounted to 50%. For the same compound, in the test on A549 [4], the inhibition result was “inactive”.
Regarding `CCOC(=O)C(=O)N1CCN(c2nc(C)c3c(c2C#N)CCCC3)CC1`, the inhibition entry in test [3] was “Active”. For the same compound, the inhibition in the test listed under Sus scrofa is 50%. Besides, in the test on A549 [4], the inhibition entry was “inactive”.
In the case of `Cc1occc(=O)c1OCC(=O)N1CCN(c2ccccc2[N+](=O)[O-])CC1`, the results for the IC50 in test [1] and in test [2] were greater than 10 µM and 6.3 µM, respectively.
Turning to `Cc1occc(=O)c1OCCN1CCN(C(=O)c2ccco2)CC1`, the IC50 in test [1] stood at 0.7 µM; in test [2], 1.6 µM. In the test on A549 [5], the EC50 was found to be 15.7 µM. Also, the Activity entry in the test on A549 [6] was “Dose-dependent effect”. Further, the result with A549 [7] was Active.
For `Cc1occc(=O)c1OCCN1CCN(C(=O)c2ccc(F)cc2)CC1`, in that order: 0.15 µM, 0.8 µM, 13.2 µM, “Dose-dependent effect” and “Active”.
Consider `COc1cccc(N2CCN(C(=O)COc3c(C)occc3=O)CC2)c1`, for which the figures for the IC50 in test [1] and in test [2] were 4.6 µM and greater than 10 µM, respectively.
Taken in the same sequence, the figures for `COc1cc(OC)cc(N2CCN(C(=O)COc3c(C)occc3=O)CC2)c1` were greater than 10 µM and greater than 10 µM.
For `Cc1occc(=O)c1OCCN1CCN(C(=O)C(Cl)Cl)CC1`, in that order: greater than 10 µM and greater than 10 µM.
Take `CCOC(=O)C(=O)N1CCN(c2nc(C(C)C)c3c(c2C#N)CCC3)CC1`: the inhibition entry in test [3] is “Active”. Further, the inhibition in the test listed under Sus scrofa turned out to be 50%. For the same compound, in the test with A549 [4], the inhibition result was “inactive”.
Consider `Cc1occc(=O)c1OCC(=O)N1CCN(C(c2ccccc2)c2ccccc2)CC1`, for which the IC50 in test [1] is 7.3 µM; in test [2], greater than 10 µM.
Turning to `CC1(C)Cc2c(C#N)c(N3CCN(C(=O)C(=O)NCCO)CC3)nc(-c3ccccc3)c2CO1`, the inhibition result in test [3] was “Active”. Besides, the inhibition in the test filed under Sus scrofa came to 50%. The inhibition result in the test with A549 [4] is “inactive”.
For the compound `Cc1occc(=O)c1OCC(=O)N1CCN(c2ccccn2)CC1`, the IC50 in test [1] and in test [2] was greater than 10 µM each time.
Take `Cc1occc(=O)c1OCC(=O)N1CCN(c2ccccc2)CC1`: the figures for the IC50 in test [1] and in test [2] were greater than 10 µM and 1.8 µM, respectively.
With `Cc1occc(=O)c1OCC(=O)N1CCN(c2cccc(Cl)c2)CC1`, the inhibition in the test filed under Sus scrofa amounted to 50%. Also, the inhibition at 20 µM in the test on A549 [4] worked out at 51%. For the same compound, the half-inhibitory concentration (IC50) was determined as 5.9 µM in test [1] and 9.1 µM in test [2]. Moreover, the EC50 in the test with A549 [5] came out at 18.5 µM.
For the compound `Cc1cccc(C(=O)N2CCN(CCOc3c(C)occc3=O)CC2)c1`, the IC50 in test [1] was 7.7 µM; in test [2], greater than 10 µM.

Values taken from ChEMBL document CHEMBL4706516, “Development of dual inhibitors targeting pyruvate dehydrogenase kinases and human lactate dehydrogenase A: High-throughput virtual screening, synthesis and biological validation” (Eur J Med Chem, 2020).
